# Source: ChEMBL document CHEMBL2169848, “Synthesis physicochemical profile and PAMPA study of new NO-donor edaravone co-drugs” (Bioorg Med Chem, 2012)
# pEC50: −log10 of the molar value. Active and inactive are the calls of the source. The rule behind the calls is not given here.
# How the values were obtained:
# [1] = Half life in Wistar rat liver homogenate at 200 uM by RP-HPLC analysis; type: ADME, tissue-based
# Outline: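 Liver from male Wistar rats (200–250 g), 20% homogenate spun at 8000g. Incubated at 37 °C in Tris-HCl/KCl 100/150 mM, pH 7.4, with 6.4 mg protein/mL, 2 mM GSH and 1 mM NADPH. Compound 200 µM final, added from a 10 mM acetonitrile stock. Aliquots deproteinized with cold acetonitrile and analysed by RP-HPLC. Half-life from n = 3.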
# [2] = Lipophilicity, log P of the compound in octanol-buffer at pH 7 by HPLC analysis; type: physicochemical
# Outline: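 Retention measured by isocratic RP-HPLC on an RP-amide-C16 column at 30 °C. Mobile phase was pH 7.0 phosphate buffer/methanol, 30–70%, ionic strength 20 mM; uracil used as dead-time marker. log kw extrapolated from at least four methanol ratios, each injected at least three times. Converted to logPoct via a reference line of 63 compounds.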
# [3] = Half life in 5% DMSO/0.1 M KCl by RP-HPLC analysis; type: physicochemical; conditions: for half-life: 5% DMSO/0.1 M KCl
# Outline: (§1)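 10 mM DMSO stock added to water with 0.1 M KCl to give 5% DMSO (v/v), then filtered. Room temperature. Compound followed by RP-HPLC (C18, methanol/water gradient, 240 nm), calibration 1–200 µM. Half-life from n = 3.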
# [4] = Half life in human serum at 250 uM by RP-HPLC analysis; type: ADME, cell-free
# Outline: (§2)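 Compound added from a 10 mM methanol stock to human serum (male AB plasma) at 37 °C, final 250 µM. Aliquots taken at intervals and deproteinized with acetonitrile containing 0.1% TFA, then centrifuged and filtered. Analysed by RP-HPLC. Half-life from n = 3.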
# [5] = Half life in 0.1 M HCl/MeOH 60/40 (v/v) mixture by RP-HPLC analysis; type: physicochemical
# Outline: (§3)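 Methanolic compound solution (0.5 mM, 2 mL) diluted to 10 mL with 0.1 M HCl/MeOH 60/40 (v/v) and kept at 37 °C. Aliquots taken at intervals and analysed by RP-HPLC (C18, acetonitrile/water gradient, 240 nm) with calibration over 1–200 µM. Half-life from n = 3.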
# Mus musculus [6] = assay: Induction of nitrite release in mouse assessed as nitrite AUC (0 to 24 hrs) at 10 mg/kg, po measured over 24 hrs by LC-MS/MS analysis; type: organism-based; parameters: time < 24 hr, dose 10 mg/kg, route oral; conditions: in vivo
# Outline: (§4)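 Mice dosed orally at 10 mg/kg in imwitor742/tween80 50/50; blood drawn at fixed times over 24 h and precipitated with 3 volumes acetonitrile. Nitrite converted to naphtotriazole with DAN (1 mM, 10 µL per 200 µL sample) at room temperature and measured by LC-MS/MS against a 0.01-10 µM NAT calibration; basal level and conversion factor from spikes; AUC0-24h.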
# Thoracic aorta [7] = assay: Vasodilatory activity in Wistar rat thoracic aorta assessed as inhibition of L-phenylephrine-induced contraction in presence of 1 uM 1H-[1,2,4]oxadiazolo[4,3-a]quinoxalin-1-one; type: functional, tissue-based
# Outline: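 Same rat aorta strip protocol with 1 µM L-phenylephrine precontraction. 1 µM ODQ was added 5 min before contraction, pre-incubating for at least 30 min before the vasodilator. Isometric recording; EC50 (±SEM) in µM from at least five experiments.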
# Thoracic aorta [8] = assay: Vasodilatory activity in Wistar rat denuded thoracic aorta assessed as inhibition of L-phenylephrine-induced contraction; type: functional, tissue-based
# Outline: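 Endothelium-denuded thoracic aorta strips from male Wistar rats (180–200 g) in gassed Krebs-type buffer at 37 °C, pH 7.4. Strips equilibrated 1.5 h, then contracted with 1 µM L-phenylephrine. Cumulative concentrations added at plateau and isometric tension recorded. EC50 (±SEM) in µM from at least five experiments.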
# Liver [9] = assay: Induction of nitrate production in Wistar rat liver homogenate at 200 uM by griess method; type: functional, tissue-based; conditions: TDE = time-dependent effect
# Outline: (§5)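 Male Wistar rat liver homogenate (6.4 mg protein/mL; 2 mM GSH, 1 mM NADPH; Tris-HCl/KCl pH 7.4; 37 °C) with compound at 200 µM final. Deproteinized filtrate mixed with Griess reagent: nitrite after 10 min at 37 °C; nitrite+nitrate after VCl3 reduction, 45 min at 37 °C. Absorbance at 540 nm, calibration 1–100 µM. Expressed as %mol per mol compound, n = 3.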
# Liver [10] = assay: Induction of nitrite production in Wistar rat liver homogenate at 200 uM by griess method; type: functional, tissue-based; conditions: TDE = time-dependent effect; outline: as §5
# Liver [11] = assay: Induction of nitrite production in Wistar rat liver homogenate at 200 uM after 5 hrs by griess method; type: functional, tissue-based; outline: as §5
# Liver [12] = assay: Induction of nitrate production in Wistar rat liver homogenate at 200 uM after 5 hrs by griess method; type: functional, tissue-based; outline: as §5
# [13] = Permeability of the compound by PAMPA-HDM method; type: ADME
# Outline: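 96-well polycarbonate filters impregnated with 5% hexadecane in hexane. Donor held compound in water with 5% DMSO and 100 mM KCl; acceptor held the same medium. Incubated at room temperature with shaking at 150 rpm for 1–6 h. Both compartments quantified by RP-HPLC. logPe and retention R calculated with correction for hydrolysis; membrane integrity checked by electrical resistance.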
# Mus musculus [14] = assay: AUC (0 to 24 hrs) in mouse assessed isosorbide mononitrate as at 10 mg/kg, po after 24 hrs; type: ADME, organism-based, Plasma; parameters: time < 24 hr, dose 10 mg/kg, route oral; conditions: in vivo; outline: as §4
# Serum = assay: Stability in human serum at 250 uM by RP-HPLC analysis; type: ADME, cell-free; outline: as §2
# [15] = Stability in 0.1 M HCl/MeOH 60/40 (v/v) mixture by RP-HPLC analysis; type: physicochemical; conditions: buffer; outline: as §3
# [16] = Stability in 5% DMSO/0.1 M KCl by RP-HPLC analysis; type: physicochemical; outline: as §1
SMILES,half-life at 200 µM [1] [min],logD [2],half-life [3] [h],half-life at 250 µM [4] [h],half-life [5] [h],pEC50 (Thoracic aorta [7]),inhibition (Thoracic aorta [8]),also measured
Cc1cc(OC(=O)C(C)(C)CO[N+](=O)[O-])n(-c2ccccc2)n1,< 1,3.55,36,0.0317,1.9,–,–,–
Cc1cc(OC(=O)OCCCO[N+](=O)[O-])n(-c2ccccc2)n1,< 1,3.35,13,< 0.0167,1.4,–,–,AUC (Mus musculus [6]): 964 µM·min
O=C(O)c1ccc(CCCO[N+](=O)[O-])cc1,–,–,–,–,–,< 4.00,Dose-dependent effect,–
Cc1cc(OC(=O)CCCCCO[N+](=O)[O-])n(-c2ccccc2)n1,< 1,3.79,31,< 0.0167,1,–,–,–
O=C(O)c1ccc(OCC(CO[N+](=O)[O-])O[N+](=O)[O-])cc1 (configuration not stated),–,–,–,–,–,–,Dose-dependent effect,–
O=C(O)c1ccc(OCCCO[N+](=O)[O-])cc1,–,–,–,–,–,–,Dose-dependent effect,–
O=[N+]([O-])OCCCO [ABRUCOMSTAT],–,–,–,–,–,< 4.00,Dose-dependent effect,pEC50 (Thoracic aorta [8]): 5.40
O=[N+]([O-])OCCCCCCO,–,–,–,–,–,< 4.00,Dose-dependent effect,pEC50 (Thoracic aorta [8]): 5.82
Cc1cc(OC(=O)C(C)(C)CCCCO[N+](=O)[O-])n(-c2ccccc2)n1,2,4.3,22,0.222,24,< 4.00,Dose-dependent effect,AUC (Mus musculus [6]): 1790 µM·min; Activity (Liver [9]): tde; Activity (Liver [10]): tde; pEC50 (Thoracic aorta [8]): 4.96
CC(C)(CO[N+](=O)[O-])C(=O)O,–,–,–,–,–,< 4.00,Dose-dependent effect,pEC50 (Thoracic aorta [8]): 4.89
Cc1cc(OC(=O)c2ccc(OCC(CO[N+](=O)[O-])O[N+](=O)[O-])cc2)n(-c2ccccc2)n1 (configuration not stated),< 1,5.14,–,0.13,25,–,–,Activity (Liver [11]): Active; Activity (Liver [12]): Active; log Pe [13]: ND(Insoluble); t1/2 [3]: ND(Insoluble)
O=C(O)CCCCCO[N+](=O)[O-],–,–,–,–,–,< 4.00,Dose-dependent effect,–
O=C(O)c1ccc(CC(CO[N+](=O)[O-])O[N+](=O)[O-])cc1 (configuration not stated),–,–,–,–,–,< 4.00,Dose-dependent effect,–
Cc1cc(OC(=O)c2ccc(CCCO[N+](=O)[O-])cc2)n(-c2ccccc2)n1,< 1,4.76,–,0.0667,13,–,–,log Pe [13]: ND(Insoluble); t1/2 [3]: ND(Insoluble)
Cc1cc(OC(=O)OCCCCC(CO[N+](=O)[O-])O[N+](=O)[O-])n(-c2ccccc2)n1 (configuration not stated),< 1,4.63,6,< 0.0167,3.1,–,–,Activity (Liver [11]): Active; Activity (Liver [12]): Active
Cc1cc(OC(=O)c2ccc(OCCCO[N+](=O)[O-])cc2)n(-c2ccccc2)n1,< 1,4.74,–,0.0833,35,–,–,log Pe [13]: ND(Insoluble); t1/2 [3]: ND(Insoluble)
Cc1cc(OC(=O)C(C)(C)CCC(CO[N+](=O)[O-])O[N+](=O)[O-])n(-c2ccccc2)n1 (configuration not stated),3,4.04,16,0.27,10,< 4.00,Dose-dependent effect,Activity (Liver [11]): Active; Activity (Liver [12]): Active; Activity (Liver [9]): tde; Activity (Liver [10]): tde; pEC50 (Thoracic aorta [8]): 5.60
Cc1cc(OC(=O)CCCC(CO[N+](=O)[O-])O[N+](=O)[O-])n(-c2ccccc2)n1 (configuration not stated),< 1,3.95,10,< 0.0167,0.7,–,–,–
O=[N+]([O-])O[C@H]1CO[C@H]2[C@@H]1OC[C@H]2O[N+](=O)[O-] [ISOSORBIDE DINITRATE],–,–,–,–,–,–,–,AUC (Mus musculus [14]): 2352 µM·min
Cc1cc(OC(=O)OCCCCCCO[N+](=O)[O-])n(-c2ccccc2)n1,< 1,4.39,25,< 0.0167,4,–,–,–
CC(C)(CCC(CO[N+](=O)[O-])O[N+](=O)[O-])C(=O)O (configuration not stated),–,–,–,–,–,< 4.00,Dose-dependent effect,pEC50 (Thoracic aorta [8]): 5.38
CC1=NN(c2ccccc2)C(=O)C1 [EDARAVONE],–,1.44,–,–,–,–,–,Stability (Serum): Stable; Stability [15]: Stable; Stability [16]: Stable
Cc1cc(OC(=O)c2ccc(CC(CO[N+](=O)[O-])O[N+](=O)[O-])cc2)n(-c2ccccc2)n1 (configuration not stated),< 1,4.88,–,0.118,8,–,–,Activity (Liver [11]): Active; Activity (Liver [12]): Active; log Pe [13]: ND(Insoluble); t1/2 [3]: ND(Insoluble)
CC(C)(CCCCO[N+](=O)[O-])C(=O)O,–,–,–,–,–,< 4.00,Dose-dependent effect,pEC50 (Thoracic aorta [8]): 5.05
